Reference: ChEMBL document CHEMBL1127834, “Naphthalenic lignan lactones as selective, nonredox 5-lipoxygenase inhibitors. Synthesis and biological activity of (methoxyalkyl)thiazole and methoxytetrahydropyran hybrids” (J Med Chem, 1994)

What was measured:
[1] = test system: Monkey; test: Inhibition of antigen-induced bronchoconstriction in allergic squirrel monkeys at 0.3 mg/kg; format: functional; conditions: in Saimiri
In short: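 Allergic squirrel monkeys dosed orally at 0.3 mg/kg 4 h before aerosol challenge with Ascaris antigen. Read-outs were the increase in airway resistance (RL) and the decrease in dynamic compliance (Cdyn).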

[2] = organism: Rattus norvegicus; test: Dose-dependent inhibition of LTB4 by the compound after 3h of oral pretreatment in rat pleural; format: functional
[3] = organism: Homo sapiens; test: In vitro inhibition of LTB4 formation in human whole blood(HWB); format: functional
[4] = molecular target: T1, Polyunsaturated fatty acid 5-lipoxygenase (Homo sapiens, UniProt P09917); test: In vitro potency against human 5-Lipoxygenase
T1 sequence (P09917 whole entry): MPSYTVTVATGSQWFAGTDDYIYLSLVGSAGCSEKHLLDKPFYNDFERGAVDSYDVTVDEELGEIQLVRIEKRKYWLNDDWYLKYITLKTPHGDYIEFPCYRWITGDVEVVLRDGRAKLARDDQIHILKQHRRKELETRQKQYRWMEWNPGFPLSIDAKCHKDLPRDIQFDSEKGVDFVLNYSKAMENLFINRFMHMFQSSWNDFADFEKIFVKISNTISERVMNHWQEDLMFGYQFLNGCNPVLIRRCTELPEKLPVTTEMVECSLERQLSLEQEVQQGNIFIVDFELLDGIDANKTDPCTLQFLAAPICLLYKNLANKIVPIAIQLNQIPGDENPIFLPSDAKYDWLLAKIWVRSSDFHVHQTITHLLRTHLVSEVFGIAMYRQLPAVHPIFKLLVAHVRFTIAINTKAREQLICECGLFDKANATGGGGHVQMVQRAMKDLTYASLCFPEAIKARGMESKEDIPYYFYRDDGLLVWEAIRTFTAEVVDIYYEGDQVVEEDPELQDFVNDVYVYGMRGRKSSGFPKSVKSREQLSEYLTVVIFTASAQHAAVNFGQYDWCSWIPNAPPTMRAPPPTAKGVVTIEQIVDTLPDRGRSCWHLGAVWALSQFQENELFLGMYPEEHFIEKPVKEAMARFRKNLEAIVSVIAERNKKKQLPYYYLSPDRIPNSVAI
In short: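 Soluble cell-free fraction of Sf9 cells expressing recombinant human 5-LO (10 μg protein/mL). Conjugated diene formation followed at A234. Inhibitors added from 500-fold DMSO stocks.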

[5] = organism: Homo sapiens; test: In vitro inhibition of LTB4 formation in human peripheral blood polymorphonuclear leukocytes (HPMN); format: functional
[6] = Cmax value of compound was determined after 1 hr; format: ADME, organism-based; conditions: in vivo
In short: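 Male Sprague-Dawley rats (2), starved overnight, dosed orally at 50 mg/kg as a solution in 0.5% methocel. Jugular vein blood sampled at 0, 0.5, 1, 2, 4, 6 and 8 h. Plasma proteins precipitated with an equal volume of acetonitrile. Supernatant analysed by reversed-phase HPLC for the lactone.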

[7] = organism: Rattus norvegicus; test: Dose-dependent inhibition of LTB4 by the compound after 2 hr of oral pretreatment in rat pleural; format: functional

| Compound | inhibition in vivo at 0.3 mg/kg [1] [%] | ED50 [2] [mg/kg] | IC50 [3] [nM] | IC50 [4] [nM] | IC50 [5] [nM] | Cmax [6] [µM] | ED50 [7] [mg/kg] |
| --- | --- | --- | --- | --- | --- | --- | --- |
| COC1(c2cccc(COc3ccc4c(-c5ccccc5)c(CO)c(C(=O)[O-])cc4c3)c2)CCOCC1.[Na+] | 95 | 0.6 |  |  |  |  |  |
| CC(c1cc2ccccc2s1)N(O)C(N)=O (configuration not stated) [ZILEUTON] |  |  | 2000 |  |  |  |  |
| COC1(c2cccc(COc3ccc4ccccc4c3)c2)CCOCC1 |  |  | 1500 | 1000 | 55 |  |  |
| COC1(c2cccc(COc3ccc4c(-c5ccccc5)c5c(cc4c3)C(=O)OC5)c2)CCOCC1 |  |  | 50 |  | 1.5 | 4 |  |
| CCC(OC)(c1cccc(OCc2ccc3ccccc3c2)c1)c1nccs1 (configuration not stated) [ZM-211965] |  |  | 700 |  | 4.4 |  |  |
| CCC(OC)(c1cccc(COc2ccc3c(-c4ccccc4)c4c(cc3c2)C(=O)OC4)c1)c1nccs1 (configuration not stated) |  |  | 1400 | 160 | 4.8 |  |  |
| CC(C)(C)Sc1c(CC(C)(C)C(=O)O)n(Cc2ccc(Cl)cc2)c2ccc(OCc3ccc4ccccc4n3)cc12 [QUIFLAPON] |  |  |  | 5000 |  |  | 0.5 |
| CCC(OC)(c1cccc(COc2ccc3ccccc3c2)c1)c1nccs1 (configuration not stated) |  |  | > 3000 |  | 11 |  |  |
| COC1(c2cccc(OCc3ccc4c(-c5ccccc5)c5c(cc4c3)C(=O)OC5)c2)CCOCC1 |  |  | 50 | 20 | 0.9 |  |  |
| CCC(OC)(c1cccc(OCc2ccc3c(-c4ccccc4)c4c(cc3c2)C(=O)OC4)c1)c1nccs1 (configuration not stated) |  |  | 700 | 50 | 2.2 |  |  |
| COC1(c2cccc(OCc3ccc4ccccc4c3)c2)CCOCC1 |  |  | 60 | 10 | 1.2 |  |  |
